These results are taken from ChEMBL document CHEMBL1123281, “Synthesis and rat lens aldose reductase inhibitory activity of some benzopyran-2-ones” (J Med Chem, 1986).

The target in test [1] is Aldo-keto reductase family 1 member B1 (Rattus norvegicus) (UniProt P07943). Kind of test: Compound was tested for percent inhibition at 10 e-4 M against rat lens aldose reductase. The method in brief: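 Single-concentration screen at 100 μM against crude rat lens supernatant. The reaction mix was 0.1 M phosphate pH 6.2, 0.104 mM NADPH and 10 mM DL-glyceraldehyde, started with substrate. NADPH loss was followed at 340 nm for 5 min, with inhibitor included in the blanks. Percent inhibition compares the rate with a substrate-only control. Final Me2SO was ≤1%.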

The target of test [2] is T1, Aldo-keto reductase family 1 member B1 (Rattus norvegicus, UniProt P07943). Kind of test: Compound was tested for inhibitory concentration against rat lens aldose reductase (noncompetitive inhibition type). The method, boiled down:
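Crude supernatant from 50 rat lenses homogenized in distilled water, centrifuged 10 000 rpm, 10 min, 0–5 °C. Read-out was NADPH decrease at 340 nm over 5 min in 0.1 M phosphate pH 6.2, 0.104 mM NADPH, 10 mM DL-glyceraldehyde. IC50 came from least-squares log dose–response fits, using ≥4 concentrations ×4 replicates. Inhibition type was read from double-reciprocal plots with 0.0625–1.0 mM substrate.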

The target of test [3] is T1, Aldo-keto reductase family 1 member B1. As to the kind of experiment: Compound was tested for inhibitory concentration against rat lens aldose reductase (uncompetitive inhibition type).

Usually inhibition stands for the percentage by which the read-out fell short of the control. A high value points to a response far below the control. One may read the IC50 as the concentration that inhibits the measured activity by half. A high value points to lower potency.

`CC(=O)Oc1ccc2c(C)cc(=O)oc2c1`: the inhibition in test [1] worked out at 13%.

In test [1], `Cc1cc(=O)oc2cc(Cl)ccc12` yielded an inhibition of 10%.

Take `Cc1cc(=O)oc2ccccc12`: the inhibition in test [1] is 19%.

Molecule `CC(=O)Oc1ccc2c(CC(=O)O)cc(=O)oc2c1` returned a half-maximal inhibitory concentration (IC50) in test [2] of 61 µM. That is a double-digit micromolar value.

In turn, `O=C(O)Cc1cc(=O)oc2cc(Cl)ccc12` displayed a half-maximal inhibitory concentration (IC50) in test [3] of 0.56 µM.

With `COc1ccc2c(C)cc(=O)oc2c1`, the inhibition in test [1] is 21%.

In turn, `O=C(O)Cc1cc(=O)oc2c1ccc1ccccc12` returned a half-maximal inhibitory concentration (IC50) in test [3] of 0.14 µM.

In test [3], `COC(=O)Cc1cc(=O)oc2cc(O)ccc12` registered an IC50 of 38 µM.

With `O=C(O)Cc1cc(=O)oc2cc(O)cc(O)c12`, the 50% inhibitory concentration (IC50) in test [2] stood at 0.26 µM.

Consider `Cc1cc(=O)oc2ccc(O)cc12`, for which the inhibition in test [1] was 22%.

For the molecule `COc1ccc2c(C(=O)O)cc(=O)oc2c1`, the concentration for half-maximal inhibition (IC50) in test [3] amounted to 11 µM.

In turn, `CCc1ccc2c(CC(=O)O)cc(=O)oc2c1` showed an IC50 in test [3] of 0.24 µM.

Turning to `CCc1ccc2c(C)cc(=O)oc2c1`, the inhibition in test [1] came out at 16%.

`O=C(O)Cc1cc(=O)oc2ccc3ccccc3c12`: in test [3], the 50% inhibitory concentration (IC50) is 0.02 µM.

Consider `O=C(O)Cc1cc(=O)oc2ccccc12`, for which, in test [3], the half-maximal inhibitory concentration (IC50) worked out at 0.6 µM.

For the molecule `Cc1cc(=O)oc2cc(O)cc(O)c12` [5,7-DIHYDROXY-4-METHYLCOUMARIN], in test [2], the IC50 was 17 µM. In other words, the double-digit micromolar range.

In the case of `Cc1cc(=O)oc2cc(O)ccc12` [HYMECROMONE], the IC50 in test [2] was 62 µM.

In test [2], `COc1ccc2c(CCC(=O)O)cc(=O)oc2c1` showed an IC50 of 2.1 µM.

In test [2], `COc1ccc2c(CC(=O)O)cc(=O)oc2c1` yielded a concentration for half-maximal inhibition (IC50) of 0.37 µM.

For the molecule `COc1ccc2c(/C=C/C(=O)O)cc(=O)oc2c1`, the IC50 in test [3] was determined as 4.4 µM.

In the case of `O=C(O)Cc1cccc2ccccc12`, the concentration for half-maximal inhibition (IC50) in test [2] came out at 32 µM.

As for `NC(=O)Cc1cc(=O)oc2cc(O)ccc12`, the IC50 in test [3] is 10 µM.

As to `O=C(O)Cc1cc(=O)oc2cc(O)ccc12`, in test [2], the 50% inhibitory concentration (IC50) turned out to be 0.15 µM.

Consider `Cc1cc(=O)oc2c(O)c(O)ccc12` [4-METHYLDAPHNETIN], for which the half-inhibitory concentration (IC50) in test [3] came to 10 µM.
